Assay results from ChEMBL document CHEMBL1127367, “Antiproliferative properties of polyamine analogues: a structure-activity study” (J Med Chem, 1994).

What was measured:
L1210 [1] = assay: Inhibition of radiolabeled spermidine uptake into L1210 cells in vitro.; assay type: functional, cell-based, Mus musculus
L1210 [2] = assay: Compound level in L1210 cells after 48 hours of incubation at initial concentration of 500 uM is expressed as nmol/10e6 cells; assay type: functional, Mus musculus; design: unit: nmol/10^6 cells
L1210 [3] = assay: Compound was evaluated for its impact on putrescine (Put) levels after 48 hr at concentration 100 uM; assay type: functional, Mus musculus
L1210 [4] = assay: Compound was evaluated for its impact on spermine levels after 48 hr at concentration 100 uM; assay type: functional, Mus musculus
L1210 [5] = assay: Compound was evaluated for its impact on spermine levels after 48 hr at concentration 500 uM; assay type: functional, Mus musculus
L1210 [6] = assay: Compound level in L1210 cells after 48 hours of incubation at initial concentration of 100 uM is expressed as nmol/10e6 cells; assay type: functional, Mus musculus; design: unit: nmol/10^6 cells
[7] = target: T1, S-adenosylmethionine decarboxylase proenzyme 1 (Mus musculus) (UniProt P0DMN7); assay: Inhibition of S-Adenosyl-methionine decarboxylase (AdoMetDC) activity; assay type: functional; design: concentration or dose not given beside the values
T1 sequence (whole entry): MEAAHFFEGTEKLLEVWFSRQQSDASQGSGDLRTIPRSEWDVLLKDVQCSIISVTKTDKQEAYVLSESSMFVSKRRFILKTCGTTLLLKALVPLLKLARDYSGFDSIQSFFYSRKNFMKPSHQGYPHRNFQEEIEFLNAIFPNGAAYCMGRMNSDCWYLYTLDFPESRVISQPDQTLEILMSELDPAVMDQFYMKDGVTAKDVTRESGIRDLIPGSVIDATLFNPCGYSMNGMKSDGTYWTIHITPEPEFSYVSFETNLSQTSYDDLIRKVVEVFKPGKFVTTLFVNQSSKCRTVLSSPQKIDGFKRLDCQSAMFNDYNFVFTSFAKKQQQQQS

L1210 [8] = assay: Compound was evaluated for its impact on spermidine levels after 48 hr at concentration 500 uM; assay type: functional, Mus musculus
L1210 [9] = assay: In vitro inhibition of L1210 growth after 48 hours.; assay type: functional, cell-based; conditions: Mus musculus, L1210, 48 h
Procedure, shortened: (§1)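 Log-phase L1210 cultures (0.5–1.0 × 10^5 cells/mL) treated with analogue diluted in sterile water and filter-sterilized. After 48 h, cells were reseeded and grown a further 48 h for the 96 h point. Cells counted by Coulter counter. % growth = (treated − inoculum)/(untreated − inoculum) × 100.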

L1210 [10] = assay: In vitro inhibition of L1210 growth after 96 hours.; assay type: functional, cell-based; conditions: Mus musculus, L1210, 96 h; procedure, shortened: as §1
[11] = target: T2, Ornithine decarboxylase (Mus musculus) (UniProt P00860); assay: Inhibition of ornithine decarboxylase (ODC) activity; assay type: functional; design: concentration or dose not given beside the values
T2 sequence (whole entry): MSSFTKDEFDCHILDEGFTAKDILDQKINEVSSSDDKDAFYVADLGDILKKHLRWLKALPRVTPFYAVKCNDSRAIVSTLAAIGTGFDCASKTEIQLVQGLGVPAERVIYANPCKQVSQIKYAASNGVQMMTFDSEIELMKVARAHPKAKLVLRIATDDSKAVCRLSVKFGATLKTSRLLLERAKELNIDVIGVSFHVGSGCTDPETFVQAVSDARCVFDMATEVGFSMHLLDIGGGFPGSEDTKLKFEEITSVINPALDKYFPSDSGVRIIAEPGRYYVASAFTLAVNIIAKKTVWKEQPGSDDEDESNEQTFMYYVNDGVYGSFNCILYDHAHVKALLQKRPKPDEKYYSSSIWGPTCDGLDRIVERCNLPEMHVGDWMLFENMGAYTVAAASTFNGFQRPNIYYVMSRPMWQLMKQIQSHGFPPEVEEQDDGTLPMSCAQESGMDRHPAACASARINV

L1210 [12] = assay: Compound was evaluated for its impact on putrescine (Put) levels after 48 hr at concentration 500 uM; assay type: functional, Mus musculus
L1210 [13] = assay: Compound was evaluated for its impact on spermidine levels after 48 hr at concentration 100 uM; assay type: functional, Mus musculus
[14] = target: Spermidine/spermine N(1)-acetyltransferase (SAT) (Mus musculus) (UniProt Q6P8J2+P48026); assay: […] spermidine/spermine N1-Acetyltransferase (SSAT) activity; assay type: functional; design: concentration or dose not given beside the values
Chain of Spermidine/spermine N(1)-acetyltransferase (SAT) (Mus musculus) (P48026 whole entry, looked up): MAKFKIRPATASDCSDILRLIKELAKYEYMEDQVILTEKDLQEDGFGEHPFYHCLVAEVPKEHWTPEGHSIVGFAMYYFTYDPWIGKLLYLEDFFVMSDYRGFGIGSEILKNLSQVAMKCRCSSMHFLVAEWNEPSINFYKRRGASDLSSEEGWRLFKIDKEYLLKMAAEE
Chain of Spermidine/spermine N(1)-acetyltransferase (SAT) (Mus musculus) (Q6P8J2 whole entry, looked up): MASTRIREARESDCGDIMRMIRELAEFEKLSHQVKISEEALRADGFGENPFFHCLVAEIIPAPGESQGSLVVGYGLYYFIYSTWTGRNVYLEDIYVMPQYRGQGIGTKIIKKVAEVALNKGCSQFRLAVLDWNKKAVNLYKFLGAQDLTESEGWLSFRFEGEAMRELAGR

[15] = tested on: S-adenosylmethionine decarboxylase (Mus musculus); assay: Effect of compound on S-Adenosyl-methionine decarboxylase (AdoMetDC) activity expressed as percent of untreated control for (AdoMetDC) (1 uM at 6 hr)
L1210 [16] = assay: Compound was evaluated for its impact on spermine […] levels after 48 hr at concentration 500 uM; assay type: functional, Mus musculus
Procedure, shortened: (§2)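 L1210 suspension cultures were grown in RPMI-1640 with 10% NuSerum, 2% HEPES-MOPS and 1 mM aminoguanidine (37 °C, 5% CO2). Log-phase cells were treated for 48 h, then washed twice in cold RPMI-1640 and pelleted. Pellets were extracted with 0.6 N perchloric acid, and supernatants were held at −20 °C until HPLC. Polyamine levels are given as % of untreated controls.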

L1210 [17] = assay: Compound was evaluated for its impact on spermidine levels after 48 hr at concentration 3 uM; assay type: functional, Mus musculus; procedure, shortened: as §2
L1210 [18] = assay: Compound was evaluated for its impact on spermine levels after 48 hr at concentration 3 uM; assay type: functional, Mus musculus
Procedure, shortened: (§3)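 Murine L1210 leukemia cells in log-phase suspension (RPMI-1640, 10% NuSerum, 2% HEPES-MOPS, 1 mM aminoguanidine, 37 °C, 5% CO2) exposed to analogue for 48 h. Cells washed twice in cold RPMI-1640, extracted with 0.6 N perchloric acid, and polyamines quantified by HPLC. Spermine is reported as % of untreated control.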

L1210 [19] = assay: Compound was evaluated for its impact on spermidine levels after 48 hr at concentration 15 uM; assay type: functional, Mus musculus; procedure, shortened: as §2
L1210 [20] = assay: Compound level in L1210 cells after 48 hours of incubation at initial concentration of 15 uM is expressed as nmol/10e6 cells; assay type: functional, Mus musculus
Procedure, shortened: (§4)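 Murine L1210 leukemia cells were kept in logarithmic growth as a suspension in RPMI-1640 with 10% NuSerum, 2% HEPES-MOPS buffer and 1 mM aminoguanidine, at 37 °C under 5% CO2. Log-phase cells were exposed to the analogue for 48 h. Intracellular analogue content is reported per 10^6 cells.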

L1210 [21] = assay: Compound was evaluated for its impact on putrescine (Put) levels after 48 hr at concentration 15 uM; assay type: functional, Mus musculus; procedure, shortened: as §2
L1210 [22] = assay: Compound level in L1210 cells after 48 hours of incubation at initial concentration of 3 uM is expressed as nmol/10e6 cells; assay type: functional, Mus musculus; procedure, shortened: as §4
L1210 [23] = assay: Compound was evaluated for its impact on spermine levels after 48 hr at concentration 15 uM; assay type: functional, Mus musculus; procedure, shortened: as §3
L1210 [24] = assay: Compound was evaluated for its impact on putrescine (Put) levels after 48 hr at concentration 3 uM; assay type: functional, Mus musculus; procedure, shortened: as §2
L1210 [25] = assay: Compound was evaluated for its impact on spermidine levels after 48 hr at concentration 1.5 uM; assay type: functional, Mus musculus; procedure, shortened: as §2
L1210 [26] = assay: Compound was evaluated for its impact on putrescine (Put) levels after 48 hr at concentration 0.3 uM; assay type: functional, Mus musculus; procedure, shortened: as §2
L1210 [27] = assay: Compound was evaluated for its impact on putrescine (Put) levels after 48 hr at concentration 1.5 uM; assay type: functional, Mus musculus; procedure, shortened: as §2
L1210 [28] = assay: (§5) Compound was evaluated for its impact on spermine levels uM; assay type: functional, Mus musculus
L1210 [29] = assay: Compound was evaluated for its impact on spermidine levels after 48 hr at concentration 0.3 uM; assay type: functional, Mus musculus; procedure, shortened: as §2
L1210 [30] = assay: Compound level in L1210 cells after 48 hours of incubation at initial concentration of 1.5 uM is expressed as nmol/10e6 cells; assay type: functional, Mus musculus; procedure, shortened: as §4
L1210 [31] = assay: as §5; assay type: functional, Mus musculus; remark: listed apart in the source
L1210 [32] = assay: Compound level in L1210 cells after 48 hours of incubation at initial concentration of 0.3 uM is expressed as nmol/10e6 cells; assay type: functional, Mus musculus; procedure, shortened: as §4

SMILES	Activity [7]	IC50 (L1210 [9])	IC50 (L1210 [10])	Activity [11]	Activity [14]	Activity [15]	Ki (L1210 [1])	Activity (L1210 [2])	Polyamine (L1210 [3])	Polyamine (L1210 [4])	Polyamine (L1210 [5])	Activity (L1210 [6])	Polyamine (L1210 [8])	Polyamine (L1210 [12])	Polyamine (L1210 [13])	also measured
CNCCCCNCCCCNCCCCNC	45%	> 100000 nM	320 nM	4%	140%	–	970 nM	1.03	0%	30%	27%	1.49	0%	0%	0%	–
CC(C)(C)NCCCCNCCCCNCCCCNC(C)(C)C	–	> 100000 nM	3000 nM	100%	–	100%	56000 nM	–	83%	94%	72%	–	58%	55%	85%	–
CNCCCNCCCNCCCNC	49%	> 100000 nM	2500 nM	6%	200%	–	5600 nM	1.84	0%	36%	27%	2.14	3%	0%	5%	–
CNCCCNCCCCNCCCNC	40%	> 100000 nM	–	3%	300%	–	1100 nM	1.24	0%	21%	–	1.26	0%	0%	0%	Polyamine (L1210 [16]): 24%

Now from value to molecule, other results behind:

Activity [7]	IC50 (L1210 [9])	IC50 (L1210 [10])	Activity [11]	Activity [14]	Activity [15]	SMILES	Ki (L1210 [1])	Activity (L1210 [2])	Polyamine (L1210 [3])	Polyamine (L1210 [4])	Polyamine (L1210 [5])	Activity (L1210 [6])	Polyamine (L1210 [8])	Polyamine (L1210 [12])	Polyamine (L1210 [13])	also measured
72%	–	–	52%	500%	–	CCCNCCCNCCCCNCCCNCCC	2300 nM	–	–	–	–	–	–	–	–	Polyamine (L1210 [17]): 18%; Polyamine (L1210 [18]): 64%; Polyamine (L1210 [19]): 9%; Activity (L1210 [20]): 1.09; Polyamine (L1210 [21]): 0%; Activity (L1210 [22]): 1.12; Polyamine (L1210 [23]): 43%; Polyamine (L1210 [24]): 0%
–	300 nM	35 nM	20%	120%	39%	CCNCCCCNCCCCCNCCCCNCC	6000 nM	–	–	–	–	–	–	–	–	Polyamine (L1210 [25]): 5%; Polyamine (L1210 [26]): 44%; Polyamine (L1210 [27]): 0%; Polyamine (L1210 [28]): 70%; Polyamine (L1210 [29]): 61%; Activity (L1210 [30]): 0.72; Polyamine (L1210 [31]): 31%; Activity (L1210 [32]): 0.26
